Experimental data published in ChEMBL document CHEMBL4041496, “Natural-Based Indirubins Display Potent Cytotoxicity toward Wild-Type and T315I-Resistant Leukemia Cell Lines” (J Nat Prod, 2016).

Assays:
KCL-22 [1] = assay: Cytotoxicity against human KCL22 cells assessed as cell viability at 1 uM after 48 hrs by MTS assay relative to control; assay type: functional; settings: for viability at 1 µM: Homo sapiens, KCL-22, 48 h, read-out: Activity
How it was run: (§1)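 Single-concentration screen: KCL-22 cells, or KCL-22 cells expressing T315I mutant Bcr-Abl, grown in RPMI-1640 with 10% FBS. Cells were seeded at 10 000/well, held overnight at 37 °C in 5% CO2, then exposed to 1 μM compound for 48 h, with DMSO as vehicle control. Viability was read by MTS tetrazolium-to-formazan conversion, absorbance 490 nm, in triplicate.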

KCL-22 [2] = assay: Cytotoxicity against human KCL22 cells harboring ABL1 T315I mutant assessed as reduction in cell viability after 48 hrs by MTS assay; assay type: functional, cell-based; settings: KCL-22, 48 h
[3] = target: Tyrosine-protein kinase ABL1 (Homo sapiens, UniProt P00519); assay: Inhibition of recombinant ABL1 (unknown origin) after 120 mins in presence of [33P]ATP
KCL-22 [4] = assay: Cytotoxicity against human KCL22 cells harboring ABL1 T315I mutant assessed as cell viability at 1 uM after 48 hrs by MTS assay relative to control; assay type: functional; settings: for viability at 1 µM: Homo sapiens, KCL-22, 48 h, read-out: Activity; how it was run: as §1
Aurora kinase A = target: T1, Aurora kinase A (Homo sapiens, UniProt O14965); assay: Inhibition of recombinant Aurora A (unknown origin) after 120 mins in presence of [33P]ATP
T1 sequence (O14965 whole entry): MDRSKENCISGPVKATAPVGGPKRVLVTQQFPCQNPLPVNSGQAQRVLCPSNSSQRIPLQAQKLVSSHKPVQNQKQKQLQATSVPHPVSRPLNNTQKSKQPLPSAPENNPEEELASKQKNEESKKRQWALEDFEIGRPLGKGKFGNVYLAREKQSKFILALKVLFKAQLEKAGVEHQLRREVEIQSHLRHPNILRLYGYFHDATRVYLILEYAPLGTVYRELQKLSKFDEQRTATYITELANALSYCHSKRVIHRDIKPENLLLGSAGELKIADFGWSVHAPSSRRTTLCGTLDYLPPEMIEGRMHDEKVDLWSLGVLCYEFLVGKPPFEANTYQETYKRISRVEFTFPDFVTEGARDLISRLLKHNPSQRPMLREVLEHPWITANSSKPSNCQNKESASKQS

[5] = target: Tyrosine-protein kinase ABL1 (Homo sapiens, UniProt P00519, T315I); assay: Inhibition of recombinant ABL1 T315I mutant (unknown origin) after 120 mins in presence of [33P]ATP
[6] = target: Proto-oncogene tyrosine-protein kinase Src (Homo sapiens, UniProt P12931); assay: Inhibition of recombinant c-Src (unknown origin) after 120 mins in presence of [33P]ATP
[7] = target: Tyrosine-protein kinase JAK2 (Homo sapiens, UniProt O60674); assay: Inhibition of recombinant JAK2 (unknown origin) after 120 mins in presence of [33P]ATP
KCL-22 [8] = assay: Cytotoxicity against human KCL22 cells assessed as reduction in cell viability after 48 hrs by MTS assay; assay type: functional, cell-based

Proto-oncogene tyrosine-protein kinase Src, sequence (P12931 2-536 limits assumed): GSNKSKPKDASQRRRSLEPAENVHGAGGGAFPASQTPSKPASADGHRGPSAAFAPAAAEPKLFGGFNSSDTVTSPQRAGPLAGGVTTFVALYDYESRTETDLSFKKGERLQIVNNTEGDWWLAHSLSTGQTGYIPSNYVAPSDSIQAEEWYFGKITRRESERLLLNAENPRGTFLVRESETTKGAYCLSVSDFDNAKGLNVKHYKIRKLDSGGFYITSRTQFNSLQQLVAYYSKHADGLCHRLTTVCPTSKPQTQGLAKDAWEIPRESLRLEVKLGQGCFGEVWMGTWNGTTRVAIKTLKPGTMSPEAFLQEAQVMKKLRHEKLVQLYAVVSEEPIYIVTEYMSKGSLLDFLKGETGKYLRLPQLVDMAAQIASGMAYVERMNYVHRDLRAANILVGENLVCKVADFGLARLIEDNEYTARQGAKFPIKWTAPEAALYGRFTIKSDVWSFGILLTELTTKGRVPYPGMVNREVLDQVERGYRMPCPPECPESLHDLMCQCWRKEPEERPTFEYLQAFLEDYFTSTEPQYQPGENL
Tyrosine-protein kinase JAK2, sequence (O60674 whole entry): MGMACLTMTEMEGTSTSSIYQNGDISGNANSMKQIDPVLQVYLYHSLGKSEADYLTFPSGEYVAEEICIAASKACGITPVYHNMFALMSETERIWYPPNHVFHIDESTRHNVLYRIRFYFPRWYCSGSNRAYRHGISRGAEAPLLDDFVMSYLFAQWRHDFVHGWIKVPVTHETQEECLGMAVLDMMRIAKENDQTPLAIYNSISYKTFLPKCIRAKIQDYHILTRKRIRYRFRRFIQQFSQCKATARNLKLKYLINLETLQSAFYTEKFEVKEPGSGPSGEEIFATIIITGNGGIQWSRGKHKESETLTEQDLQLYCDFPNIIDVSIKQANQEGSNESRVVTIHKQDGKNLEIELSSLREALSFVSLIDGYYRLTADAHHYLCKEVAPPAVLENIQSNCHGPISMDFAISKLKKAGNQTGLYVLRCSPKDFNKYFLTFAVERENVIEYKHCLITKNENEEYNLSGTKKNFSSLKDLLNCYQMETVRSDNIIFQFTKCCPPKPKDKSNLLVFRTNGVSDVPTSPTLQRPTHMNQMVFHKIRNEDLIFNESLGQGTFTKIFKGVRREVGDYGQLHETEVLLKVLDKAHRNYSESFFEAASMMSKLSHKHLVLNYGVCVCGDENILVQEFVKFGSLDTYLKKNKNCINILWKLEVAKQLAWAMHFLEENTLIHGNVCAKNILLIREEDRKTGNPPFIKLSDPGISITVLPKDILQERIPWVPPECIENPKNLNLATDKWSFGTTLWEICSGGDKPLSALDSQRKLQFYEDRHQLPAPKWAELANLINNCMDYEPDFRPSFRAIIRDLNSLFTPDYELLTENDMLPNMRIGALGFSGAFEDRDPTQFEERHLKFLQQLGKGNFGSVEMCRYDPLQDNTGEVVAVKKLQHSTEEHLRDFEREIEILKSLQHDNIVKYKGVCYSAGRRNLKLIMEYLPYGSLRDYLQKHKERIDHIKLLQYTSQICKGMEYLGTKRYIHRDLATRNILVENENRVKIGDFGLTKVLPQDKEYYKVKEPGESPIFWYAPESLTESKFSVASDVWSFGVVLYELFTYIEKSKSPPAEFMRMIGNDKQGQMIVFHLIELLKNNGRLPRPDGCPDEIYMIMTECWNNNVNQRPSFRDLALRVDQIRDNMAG

IC50 [3] [nM]	IC50 (Aurora kinase A) [nM]	IC50 [5] [nM]	IC50 [6] [nM]	IC50 [7] [nM]	Compound	viability at 1 µM (KCL-22 [1]) [%]	IC50 (KCL-22 [2]) [nM]	viability at 1 µM (KCL-22 [4]) [%]	IC50 (KCL-22 [8]; kcl-22) [nM]	Activity (KCL-22 [1]) [%]	Activity (KCL-22 [4]) [%]	IC50 (KCL-22 [8]; Homo sapiens, KCL-22, 48 h) [nM]
0.87	7.1	9.4	< 0.5	224	O=C1Nc2cc(Br)ccc2/C1=C1/Nc2ccccc2/C1=N\OCCN1CCNCC1 [listing 1 of 2 here]	< 50	430	< 50	330	–	–	–
–	–	–	–	–	CN1CCN(CCO/N=C2/C(=C3/C(=O)Nc4cc(Br)ccc43)Nc3ccccc32)CC1 [listing 1 of 2 here]	–	–	–	–	<50	>50	900
106	79	4560	4.9	7460	O=C1Nc2cc(Br)ccc2/C1=C1/Nc2ccccc2/C1=N\OCCN1CCCC1 [listing 1 of 2 here]	–	–	–	–	<50	<50	–
–	–	–	–	–	O=C1Nc2cc(Br)ccc2/C1=C1/Nc2ccccc2/C1=N\OCCN1CCNCC1 [listing 2 of 2 here]	–	–	–	780	<50	>50	–
10.2	–	194	0.61	589	CN(CCO/N=C1/C(=C2/C(=O)Nc3cc(Br)ccc32)Nc2ccccc21)CC(O)CO (centres undefined) [listing 1 of 2 here]	< 50	–	< 50	–	–	–	–
34.1	14.9	5160	0.83	> 10000	O=C1Nc2cc(Br)ccc2/C1=C1/Nc2ccccc2/C1=N\OCCN1CCN(CCOCCO)CC1 [listing 1 of 2 here]	–	–	–	–	>50	>50	–
3440	> 10000	> 10000	3.9	> 10000	COCCN1CCN(CCO/N=C2/C(=C3/C(=O)Nc4cc(Br)ccc43)Nc3ccccc32)CC1 [listing 1 of 2 here]	> 50	–	< 50	–	–	–	–
–	–	–	–	–	O=C1Nc2cc(Br)ccc2/C1=C1/Nc2ccccc2/C1=N\OCC(O)CO (centres undefined)	< 50	–	> 50	–	–	–	750
468	330	> 10000	1.7	> 10000	COCCN1CCN(CCO/N=C2/C(=C3/C(=O)Nc4cc(Br)ccc43)Nc3ccccc32)CC1 [listing 2 of 2 here]	–	–	–	–	>50	<50	–
–	175	5940	2.2	4410	O=C1Nc2cc(Br)ccc2/C1=C1/Nc2ccccc2/C1=N\OCCN1CCCC1 [listing 2 of 2 here]	< 50	–	< 50	–	–	–	–
7.2	9.7	178	< 0.5	551	CN(CCO/N=C1/C(=C2/C(=O)Nc3cc(Br)ccc32)Nc2ccccc21)CC(O)CO (centres undefined) [listing 2 of 2 here]	–	–	–	–	<50	<50	–
–	–	–	–	–	O=C1Nc2cc(Br)ccc2/C1=C1/Nc2ccccc2/C1=N\OCCN1CCN(CCO)CC1	–	–	–	–	<50	>50	830
–	–	–	–	–	N#Cc1ccc(NC(=O)O/N=C2/C(=C3/C(=O)Nc4cc(Br)ccc43)Nc3ccccc32)cc1	> 50	–	> 50	–	–	–	–
–	–	–	–	–	O=C1Nc2cc(Br)ccc2/C1=C1/Nc2ccccc2/C1=N\OCCN1CCN(CCOCCO)CC1 [listing 2 of 2 here]	> 50	–	< 50	–	–	–	–
–	–	–	–	–	CN1CCN(CCO/N=C2/C(=C3/C(=O)Nc4cc(Br)ccc43)Nc3ccccc32)CC1 [listing 2 of 2 here]	< 50	–	> 50	500	–	–	–
–	–	–	–	–	CC(=O)O/N=C1/C(=C2/C(=O)Nc3cc(Br)ccc32)Nc2ccccc21 [6-BROMOINDIRUBIN-3'-ACETOXIME]	> 50	–	> 50	–	–	–	–
–	–	–	–	–	O=C1Nc2cc(Br)ccc2/C1=C1/Nc2ccccc2/C1=N\O [6BIO]	> 50	–	> 50	–	–	–	–
